# High-throughput results (PubChem)
# Hits are enriched below; roughly 2.4% of the tested compounds scored in any of these assays.
# LANA-H2A inh: blockers of LANA interaction with H2A/H2B – biochemical, FP readout, HTS, primary screen | cell-free LANA-H2A/H2B peptide, fluorescence polarization | hit rate 0.6% among 320,000 | inhibition, % (no concentration beside the values) | Protein LANA1 (Human herpesvirus 8 type P (isolate GK18)), Q9QR71; in the data active means inhibition mostly above about 10%, no sharp cut-off; inactive means mostly below about 6.7%
# RanGTP-Impb inh: inhibitors of RanGTP-importin-beta interaction, primary screen, biochemical, FRET, CFP-Ran, YFP-importin-beta, homogeneous; Ran GTPase (GTP-bound) - importin-beta complex; cell-free CFP-Ran/YFP-importin-beta FRET ratio; inhibition, % (concentration not given with the values); hit rate 1.1% among 300,000; AID 2216, 2009;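 active means more than half of the replicate wells show a fall in the fluorescence ratio signal beyond about 16%, limit read from the data, passing the limit was not always enough; inconclusive means exactly half of the replicate wells pass the set limit; inactive means fewer than half of replicates pass the limit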;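 further: 0% = DMSO wells and 100% = Ran loaded with GDP instead of GTP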
# MEX-5 binding: MEX-5 zinc finger RNA-binding disruptors – biochemical, C. elegans, fluorescence polarization, MLPCN library, primary screen. MEX-5/FITC-TCR2 RNA binding; stronger effect = lower value. activity score (negative = inhibition of binding), % at 10 µM. AID 1832, 2009. Zinc finger protein mex-5 (Caenorhabditis elegans), Q9XUB2. hit rate 0.38% among 300,000;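 active means inhibition past about -25% in most replicates, and total fluorescence under double the plate's negative control median, limit read from the data; inconclusive means replicates evenly split on the limit, or fluorescence at least double controls; inactive means too little inhibition in most replicates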;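 further: 0% = DMSO and -100% = 5 µM competing unlabeled TCR2 RNA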
# Runt-CBFb FRET: inhibitors of RUNX1 Runt–CBFb binding, primary screen, biochemical, FRET, Cerulean-Runt, Venus-CBFb, uHTS. inhibition, % at 20 µM. Cerulean-Runt/Venus-CBFb FRET ratio 530/480, 1 h. hit rate 0.46% among 220,000. Runt-related transcription factor 1 (Homo sapiens) + Core-binding factor subunit beta …;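 active means inhibition over about 50% at 20 µM in the single-dose screen, limit read from the data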;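 further: 0% = DMSO wells and 100% = excess unlabeled CBFb competitor control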
#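 Schedule: protein complex preformed 1 h, compound exposure 1 h, room temperature, dark; test system: Cerulean-labeled Runt domain protein; amount: 100 nM per protein; buffer or medium: Tris 50 mM pH 7.5, KCl, K2SO4, 0.01% BSA; read-out: loss of energy transfer signal; detection: FRET fluorescence; controls: 5 µM unlabeled CBFb as full-inhibition high control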
# Runt-SMMHC FRET: inhibitors of RUNX1 Runt–CBFb-SMMHC binding, primary screen, biochemical, FRET, Cerulean-Runt, Venus-CBFb-SMMHC, uHTS | AID 1434, 2008 | inhibition, % at 20 µM | hit rate 0.74% among 220,000 | Runt-related transcription factor 1 (Homo sapiens) + Core-binding factor subunit beta … | Cerulean-Runt/Venus-CBFb-SMMHC FRET ratio 530/480, 1 h;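 active means mean inhibition across duplicate retests at 20 µM reaching about 50%, limit read from the data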;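 further: 0% = DMSO wells and 100% = wells with excess untagged CBFb-SMMHC; inhibitors lower the FRET ratio by blocking Runt binding to CBFb-SMMHC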
# EBV gp42 block: Epstein-Barr virus gp42 inhibitors, primary screen, biochemical, uHTS, fluorescence polarization; Glycoprotein 42 (Epstein-Barr virus (strain AG876)), Q1HVG2; Fluorescence polarization binding assay, mP read-out; inhibition, % (tested at 21.74 µM); hit rate 0.42% among 220,000; AID 1085, 2008; in the data active means inhibition above about 50%
# * = called active by the depositor; ? = inconclusive; nt = no result shown; + = active, no number; ! = a repeat was not active.
SMILES,LANA-H2A inh,RanGTP-Impb inh,MEX-5 binding,Runt-CBFb FRET,Runt-SMMHC FRET,EBV gp42 block
CCN(CCn1cccn1)C(=O)c1cc(COc2cc(C)ccc2C)on1,36.5*,4.1,0.8,nt,nt,nt
CCOC(=O)c1cc2c(=O)n3ccccc3nc2n(Cc2ccccc2)c1=N,-4.2,188.2*,2.9,18.4,62.6*,-10.7
CCN1CCN(Cc2c(O)ccc3c2O/C(=C\C=C\c2ccccc2)C3=O)CC1,-4.3,-320.5,?,-43.6,-251.8,-82.2
CCCCCCn1c(=O)[nH]c2nc3cc(N)c(C)cc3nc2c1=O,nt,nt,nt,14.0,-7.0,148.3*
CCOc1ccc(C2C(C#N)=C(N)SC(N)=C2C#N)cc1OCC,-23.3,33.1*,1.5,11.9,26.8,-57.9
Cc1nnc(N2C(=O)C(O)=C(C(=O)c3ccco3)C2c2ccc(C(C)C)cc2)s1 (configuration not stated),-1.3,-13.8,-26.6*,-1.9,-23.4,72.1*
Nc1cc(=O)[nH]c(SCC(=O)Nc2cccc(Cl)c2)n1,-1.2,?,-2.3,0.0,0.7,-19.4
CC1=C(C(=O)OCCOC(C)C)C(c2cccnc2)C2=C(CCCC2=O)N1 (configuration not stated),-0.1,1.8,-0.1,24.7,45.5,-8.8
CN(C(=O)CN1C(=O)S/C(=C\c2ccccc2)C1=O)C1CCS(=O)(=O)C1 (configuration not stated),1.9,6.0,-2.1,nt,nt,nt
CCOC(=O)c1ccc2c(c1)NCc1cccc(OC)c1O2,0.2,-2.4,-2.9,2.3,-31.4,13.8
CCCN1CCc2c(sc(NC(=O)c3ccc(S(=O)(=O)N4CCN(C(=O)OCC)CC4)cc3)c2C(N)=O)C1,2.0,96.5*,?,nt,nt,nt
CC(C)c1cc(C(=O)Nc2cc(Br)ccc2O)no1,-0.6,-1.3,-1.3,2.6,-0.9,2.5
Cc1cc(/C=C2\SC(=Nc3ccccc3)NC2=O)c(C)n1-c1ccc(S(N)(=O)=O)cc1,-7.1,20.8*,-0.5,0.5,-1.6,-39.6
COCCOc1nc2c(c(=O)n(C)c(=O)n2C)n1CCc1ccccc1,11.0*,5.3,1.3,-0.7,114.7,12.8
CCOc1ccc(C2CC(c3c(O)c4ccccc4oc3=O)=NN2c2ccccc2)cc1OC (configuration not stated),-42.5,-12.0,?,nt,-18.7,141.2*
COC(=O)C1=C(C)N(C)C(C)=C(C(=O)OC)C1c1ccsc1,9.2,1.6,-0.7,-1.8,-0.4,-6.0
Cc1ccc2c(C)nc(SC(C(=O)c3ccccc3)c3ccccc3)nc2c1 (configuration not stated),4.7,1.5,-1.9,-7.5,-1.9,-3.6
CC1(C(=O)NNC(=O)c2ccc(=O)oc2)CC1Br (configuration not stated),1.2,17.0,-12.9,31.0,84.0*,33.3
Cc1ccc(N(CC(=O)NCc2ccco2)C(=O)CCC(=O)Nc2ccccn2)c(C)c1,-0.1,-0.1,1.9,nt,nt,nt
Cc1cccc(C)c1NC(=O)CN(C)C(C)C(=O)NCC(=O)Nc1ccc(F)c(F)c1F (configuration not stated),186.6*,nt,nt,nt,nt,nt
N#CC(=C=[N-])/C=C(\C(=O)c1ccccc1)[n+]1ccccc1,20.7*,-2.2,0.0,3.2,-0.5,-15.3
CN1CCc2c(sc(NC(=O)c3ccco3)c2C(N)=O)C1,-14.8,83.0*,2.8,nt,nt,nt
Cc1ccccc1-n1nc2c(c1NC(=O)c1cc3ccccc3oc1=O)CS(=O)(=O)C2,-0.3,16.8*,0.5,10.4,39.2,-11.3
CCCCn1c(SCC(=O)Nc2ccc(NC(C)=O)cc2)nc2ccccc2c1=O,-1.8,-0.8,-0.8,nt,nt,nt
O=C(CSc1nnc(NC(=O)C2CC(=O)N(c3ccccc3)C2)s1)NCc1ccco1 (configuration not stated),-1.1,-1.9,-3.8,nt,nt,nt
CCCN1C(=O)C(=O)c2cc(C)ccc21,-1.8,nt,nt,nt,nt,nt
O=c1cc(NCc2ccccc2)nc2n1CCCS2,2.9,19.7*,1.1,-4.0,0.9,-0.6
CS(=O)(=O)N1CCN(c2ccc(NC(=O)C(c3ccccc3)c3ccccc3)cc2)CC1,-1.6,4.2,3.9,-1.7,0.4,-1.7
O=c1oc(/C=C/c2ccccc2)nc2sc3c(c12)CCC3,-2.5,3.4,-11.4,-31.7,-70.5,-90.6
